Reference: ChEMBL document CHEMBL3217698, “Syntheses and biological evaluation of new cephalosporin-oxazolidinone conjugates” (2010)

What was measured:
Staphylococcus aureus [1] = assay: Antimicrobial activity against Staphylococcus aureus SG511 assessed as inhibition zone at 37 degC for 24 hrs by agar diffusion method; assay type: functional
Method in brief: (§1)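 Well diffusion: 50 μL of a 1.0 mM solution in DMSO:MeOH (1:9) filled into 9 mm wells cut in Standard I Nutrient Agar or Mueller Hinton II Agar. Plates incubated at 37 °C for 24 h, then growth inhibition zone read in mm. Partially clear zones, or colonies within the zone, recorded as p.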

Escherichia coli [2] = assay: Antimicrobial activity against Escherichia coli SG458 assessed as partially clear inhibition zone at 37 degC for 24 hrs by agar diffusion method; assay type: functional
Method in brief: (§2)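 Agar well diffusion. Each 9 mm well in nutrient or Mueller Hinton II agar received 50 μL of a 1.0 mM solution in DMSO:MeOH (1:9). Plates were incubated at 37 °C for 24 h. The inhibition zone diameter was read in mm, including the well. A "p" marks a partially clear zone or colonies inside the zone.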

Staphylococcus aureus [3] = assay: Antimicrobial activity against Staphylococcus aureus Efs1 assessed as partially clear inhibition zone at 37 degC for 24 hrs by agar diffusion method; assay type: functional
Method in brief: as §2, with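 “of a 2.0 mM solution” for “of a 1.0 mM solution”, “including the 9 mm well. A” for “including the well. A”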

Pseudomonas aeruginosa [4] = assay: Antimicrobial activity against Pseudomonas aeruginosa K799/61 assessed as inhibition zone at 37 degC for 24 hrs by agar diffusion method; assay type: functional
Method in brief: (§3)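 Each solution at 2.0 mM in DMSO:MeOH (1:9), 50 μL filled into 9 mm agar wells (Standard I Nutrient or Mueller Hinton II Agar). Incubation at 37 °C for 24 h. Inhibition zone diameter measured in mm; a partially clear zone or colonies inside the zone noted as p.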

Staphylococcus aureus [5] = assay: Antimicrobial activity against methicillin-resistant Staphylococcus aureus 134/93 assessed as inhibition zone at 37 degC for 24 hrs by agar diffusion method; assay type: functional
Method in brief: as §2, with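 “of a 2.0 mM solution” for “of a 1.0 mM solution”, “including the 9 mm well. A” for “including the well. A”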

Bacillus subtilis [6] = assay: Antimicrobial activity against Bacillus subtilis ATCC 6633 assessed as inhibition zone at 37 degC for 24 hrs by agar diffusion method; assay type: functional; method in brief: as §1
Pseudomonas aeruginosa [7] = assay: Antimicrobial activity against Pseudomonas aeruginosa K799/61 assessed as faint inhibition zone at 37 degC for 24 hrs by agar diffusion method; assay type: functional
Method in brief: as §2, with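 “of a 2.0 mM solution” for “of a 1.0 mM solution”, “including the 9 mm well. A” for “including the well. A”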

Mycolicibacterium vaccae [8] = assay: Antimicrobial activity against Mycobacterium vaccae IMET assessed as inhibition zone at 37 degC for 24 hrs by agar diffusion method; assay type: functional; method in brief: as §1
Enterococcus faecalis [9] = assay: Antimicrobial activity against vancomycin-resistant Enterococcus faecalis 1528 assessed as inhibition zone at 37 degC for 24 hrs by agar diffusion method; assay type: functional
Method in brief: as §2, with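 “of a 2.0 mM solution” for “of a 1.0 mM solution”, “including the 9 mm well. A” for “including the well. A”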

Staphylococcus aureus [10] = assay: Antimicrobial activity against Staphylococcus aureus Efs4 assessed as inhibition zone at 37 degC for 24 hrs by agar diffusion method; assay type: functional; method in brief: as §3
Micrococcus luteus [11] = assay: Antimicrobial activity against Micrococcus luteus ATCC 10240 assessed as unclear inhibition zone at 37 degC for 24 hrs by agar diffusion method; assay type: functional; method in brief: as §2
Staphylococcus aureus [12] = assay: Antimicrobial activity against Staphylococcus aureus Efs4 assessed as partially clear inhibition zone at 37 degC for 24 hrs by agar diffusion method; assay type: functional
Method in brief: as §2, with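 “of a 2.0 mM solution” for “of a 1.0 mM solution”, “including the 9 mm well. A” for “including the well. A”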

Pseudomonas aeruginosa [13] = assay: Antimicrobial activity against Pseudomonas aeruginosa K799/WT assessed as partially clear inhibition zone at 37 degC for 24 hrs by agar diffusion method; assay type: functional
Method in brief: as §2, with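 “of a 2.0 mM solution” for “of a 1.0 mM solution”, “including the 9 mm well. A” for “including the well. A”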

Pseudomonas aeruginosa [14] = assay: Antimicrobial activity against Pseudomonas aeruginosa K799/WT assessed as faint inhibition zone at 37 degC for 24 hrs by agar diffusion method; assay type: functional; method in brief: as §3
Staphylococcus aureus [15] = assay: Antimicrobial activity against Staphylococcus aureus Efs1 assessed as inhibition zone at 37 degC for 24 hrs by agar diffusion method; assay type: functional; method in brief: as §3
Micrococcus luteus [16] = assay: Antimicrobial activity against Micrococcus luteus ATCC 10240 assessed as inhibition zone at 37 degC for 24 hrs by agar diffusion method; assay type: functional; method in brief: as §1
Bacillus subtilis [17] = assay: Antimicrobial activity against Bacillus subtilis ATCC 6633 assessed as partially clear inhibition zone at 37 degC for 24 hrs by agar diffusion method; assay type: functional; method in brief: as §1
Micrococcus luteus [18] = assay: Antimicrobial activity against Micrococcus luteus ATCC 10240 assessed as partially clear inhibition zone at 37 degC for 24 hrs by agar diffusion method; assay type: functional; method in brief: as §2
Pseudomonas aeruginosa [19] = assay: Antimicrobial activity against Pseudomonas aeruginosa K799/61 assessed as partially clear inhibition zone at 37 degC for 24 hrs by agar diffusion method; assay type: functional
Method in brief: as §2, with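 “of a 2.0 mM solution” for “of a 1.0 mM solution”, “including the 9 mm well. A” for “including the well. A”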

Escherichia coli [20] = assay: Antimicrobial activity against Escherichia coli SG458 assessed as inhibition zone at 37 degC for 24 hrs by agar diffusion method; assay type: functional; method in brief: as §1
Pseudomonas aeruginosa [21] = assay: Antimicrobial activity against Pseudomonas aeruginosa K799/61 assessed as inhibition zone at 5 ug/ml at 37 degC for 24 hrs by agar diffusion method; details: K799/61, 24 h, read-out: IZ
Micrococcus luteus [22] = assay: Antimicrobial activity against Micrococcus luteus ATCC 10240 assessed as inhibition zone at 5 ug/ml at 37 degC for 24 hrs by agar diffusion method; assay type: functional; details: ATCC 10240, 24 h, read-out: IZ
Method in brief: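 Agar well diffusion with the control antibiotic dissolved in water at 5 μg/mL. 50 μL was placed in each 9 mm well in nutrient or Mueller Hinton II agar. Plates were incubated at 37 °C for 24 h, and the inhibition zone diameter was read in mm, including the well.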

Pseudomonas aeruginosa [23] = assay: Antimicrobial activity against Pseudomonas aeruginosa K799/WT assessed as inhibition zone at 5 ug/ml at 37 degC for 24 hrs by agar diffusion method; details: read-out: IZ
Staphylococcus aureus [24] = assay: Antimicrobial activity against Staphylococcus aureus SG511 assessed as inhibition zone at 5 ug/ml at 37 degC for 24 hrs by agar diffusion method; details: SG511, 24 h, read-out: IZ
Escherichia coli [25] = assay: Antimicrobial activity against Escherichia coli SG458 assessed as inhibition zone at 5 ug/ml at 37 degC for 24 hrs by agar diffusion method; details: SG458, 24 h, read-out: IZ
Enterococcus faecalis [26] = assay: microbe, parasite or virus in culture; details: Enterococcus faecalis, 1528, 24 h, read-out: IZ
Staphylococcus aureus [27] = assay: Antimicrobial activity against Staphylococcus aureus Efs1 assessed as inhibition zone at 5 ug/ml at 37 degC for 24 hrs by agar diffusion method; details: Efs1, 24 h, read-out: IZ
Staphylococcus aureus [28] = assay: Antimicrobial activity against Staphylococcus aureus Efs4 assessed as inhibition zone at 5 ug/ml at 37 degC for 24 hrs by agar diffusion method; details: Efs4, 24 h, read-out: IZ
Bacillus subtilis [29] = assay: microbe, parasite or virus in culture; details: ATCC 6633, 24 h, read-out: IZ
Mycolicibacterium vaccae [30] = assay: Antimicrobial activity against Mycobacterium vaccae IMET assessed as inhibition zone at 5 ug/ml at 37 degC for 24 hrs by agar diffusion method; assay type: functional; details: read-out: IZ
Method in brief: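 Ciprofloxacin dissolved in water at 5 μg/mL and filled into 9 mm wells in nutrient or Mueller Hinton II agar. Plates held at 37 °C for 24 h, after which the growth inhibition zone was read in mm.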

Staphylococcus aureus [31] = assay: microbe, parasite or virus in culture; details: 134/93, 24 h, read-out: IZ
Pseudomonas aeruginosa [32] = assay: Antimicrobial activity against Pseudomonas aeruginosa K799/WT assessed as inhibition zone at 37 degC for 24 hrs by agar diffusion method; assay type: functional; method in brief: as §3

Structure (SMILES) | inhibition zone (IZ) (Staphylococcus aureus [1]) [mm] | inhibition zone (IZ) (Escherichia coli [2]) [mm] | inhibition zone (IZ) (Pseudomonas aeruginosa [4]) [mm] | inhibition zone (IZ) (Staphylococcus aureus [5]) [mm] | inhibition zone (IZ) (Bacillus subtilis [6]) [mm] | inhibition zone (IZ) (Pseudomonas aeruginosa [7]) [mm] | inhibition zone (IZ) (Mycolicibacterium vaccae [8]) [mm] | inhibition zone (IZ) (Enterococcus faecalis [9]) [mm] | inhibition zone (IZ) (Staphylococcus aureus [10]) [mm] | inhibition zone (IZ) (Micrococcus luteus [11]) [mm] | inhibition zone (IZ) (Staphylococcus aureus [12]) [mm] | inhibition zone (IZ) (Pseudomonas aeruginosa [14]) [mm] | inhibition zone (IZ) (Staphylococcus aureus [15]) [mm] | inhibition zone (IZ) (Micrococcus luteus [16]) [mm] | inhibition zone (IZ) (Bacillus subtilis [17]) [mm] | inhibition zone (IZ) (Escherichia coli [20]) [mm] | also measured
CC(=O)NC[C@H]1CN(c2ccc(N3CCNCC3)c(F)c2)C(=O)O1 | 18 | 14 | 20 | 25 | 26 | 30 | 35 | 25 | 14 | 30 | 18 | 18 | 31 | 23 |  |  | inhibition zone (IZ) (Staphylococcus aureus [3]): 35 mm; inhibition zone (IZ) (Pseudomonas aeruginosa [13]): 11 mm
CC(=O)OC[C@H]1CN(c2ccc(N3CCNCC3)c(F)c2)C(=O)O1 | 21 | 13 | 16 | 29 | 24 | 26 | 42 | 25 | 19 | 40 | 23 | 15 | 31 |  | 26 |  | inhibition zone (IZ) (Micrococcus luteus [18]): 31 mm
CC(=O)OC[C@H]1CN(c2ccc(N3CCN(C(=O)OCC4=C(C(=O)O)N5C(=O)[C@@H](NC(=O)Cc6ccccc6)[C@H]5SC4)CC3)c(F)c2)C(=O)O1 | 36 |  | 22 | 27 | 43 |  | 44 | 26 | 31 |  |  | 17 | 40 | 42 | 47 | 33 | inhibition zone (IZ) (Pseudomonas aeruginosa [19]): 31 mm
CC(=O)NC[C@H]1CN(c2ccc(N3CCN(C(=O)OCC4=C(C(=O)O)N5C(=O)[C@@H](NC(=O)Cc6ccccc6)[C@H]5SC4)CC3)c(F)c2)C(=O)O1 | 34 |  | 24 | 17 | 42 | 33 | 30 | 23 | 30 |  |  | 20 | 40 | 38 | 45 | 33 | inhibition zone (IZ) (Micrococcus luteus [18]): 42 mm; inhibition zone (IZ) (Pseudomonas aeruginosa [13]): 15 mm
CC(=O)OCC1=C(C(=O)O)N2C(=O)[C@@H](NC(=O)Cc3ccccc3)[C@H]2SC1 [CEFALORAM] | 39 |  | 23 | 13 | 46 |  | 0 | 23 | 35 | 44 |  | 11 | 43 | 38 | 52 | 35 | 
O=C(O)c1cn(C2CC2)c2cc(N3CCNCC3)c(F)cc2c1=O [CIPROFLOXACIN] |  |  |  |  |  |  |  |  |  |  |  |  |  |  |  |  | zone of inhibition at 5 µg/mL (Pseudomonas aeruginosa [21]): 35 mm; zone of inhibition at 5 µg/mL (Micrococcus luteus [22]): 0 mm; zone of inhibition at 5 µg/mL (Pseudomonas aeruginosa [23]): 29 mm; zone of inhibition at 5 µg/mL (Staphylococcus aureus [24]): 18 mm; zone of inhibition at 5 µg/mL (Escherichia coli [25]): 34 mm; zone of inhibition at 5 µg/mL (Enterococcus faecalis [26]): 15 mm; zone of inhibition at 5 µg/mL (Staphylococcus aureus [27]): 0 mm; zone of inhibition at 5 µg/mL (Staphylococcus aureus [28]): 0 mm; zone of inhibition at 5 µg/mL (Bacillus subtilis [29]): 31 mm; zone of inhibition at 5 µg/mL (Mycolicibacterium vaccae [30]): 23 mm; zone of inhibition at 5 µg/mL (Staphylococcus aureus [31]): 0 mm
CC(=O)NC[C@H]1CN(c2ccc(N3CCOCC3)c(F)c2)C(=O)O1 [LINEZOLID] | 35 | 28 |  | 42 | 33 |  | 52 | 34 | 35 | 45 | 39 |  | 34 | 38 | 37 | 23 | inhibition zone (IZ) (Staphylococcus aureus [3]): 39 mm; inhibition zone (IZ) (Pseudomonas aeruginosa [19]): 10 mm; inhibition zone (IZ) (Pseudomonas aeruginosa [32]): 0 mm
